High-throughput results: PubChem, several laboratories
V-ATPase pH: yeast V-ATPase proton transport regulation by pHLuorin. S. cerevisiae, pHLuorin cytosolic pH fluorescence. response, % at 10 µM. 0.37% of 350,000 active. AID 504577; in the data active = response mostly above about 7.3%, no sharp cut-off; inactive = mostly below about 5.4%; note: actives read high
SR-BI DiI-HDL act: activators of SR-BI mediated HDL lipid uptake; AID 504775; activation, % at 12.5 µM; 0.096% of 320,000 active; CHO ldlA[mSR-BI] cells, DiI-HDL uptake fluorescence, 3 h; 100 = double the neutral-control signal;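 active = mean replicate activation of at least 60% and every replicate at or above 60%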
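material = CHO ldlA[mSR-BI] cells | medium = Ham's F12 with 0.5% BSA, HEPES 25 mM, pH 7.4 | reagent = fluorescent DiI-HDL, 10 µg/mL final | compound dosing = single-point compound dose | incubation = 3 h, 37 °C | measured by = bottom-read fluorescence, 550/595 nm | measure = HDL uptake via cellular fluorescence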
NTR1 ag: activates human neurotensin receptor 1 | P30989 | NTR1-U2OS beta-arrestin-GFP spot imaging, agonist mode | activation, % at 20 µM | 0.17% of 330,000 active | AID 493036;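 active = activation at or above 40% of the spot to cytoplasm intensity ratio, with at least 20 cells analyzed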
Target sequence (P30989 whole entry, looked up): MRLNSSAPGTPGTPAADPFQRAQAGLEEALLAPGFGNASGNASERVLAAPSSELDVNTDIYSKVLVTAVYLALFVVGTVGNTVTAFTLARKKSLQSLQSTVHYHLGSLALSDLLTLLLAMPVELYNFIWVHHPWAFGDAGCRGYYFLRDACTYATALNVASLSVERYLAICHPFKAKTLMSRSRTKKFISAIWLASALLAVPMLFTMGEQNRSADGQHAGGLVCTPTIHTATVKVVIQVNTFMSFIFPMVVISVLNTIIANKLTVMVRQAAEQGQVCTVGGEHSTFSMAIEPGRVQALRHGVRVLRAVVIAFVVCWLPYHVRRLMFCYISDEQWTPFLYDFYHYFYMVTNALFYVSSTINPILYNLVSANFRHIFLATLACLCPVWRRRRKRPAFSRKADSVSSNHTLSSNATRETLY
Vif imaging: blocks HIV Vif function; inhibition, % at 7.49 µM; 0.35% of 340,000 active; HEK293T cells, Vif self-association by quenched fluorescence, imaging, 24 h; in the data active = inhibition above about 50%, passing the limit was not always enough
CaV13 ICDI inh: Primary screen for inhibitors of IQ motif and Ca2+-dependent inactivation inhibitor domain binding in CACNA1D, Förster resonance energy transfer in living cells, …; inhibition, % at 12.3 µM; AID 743397; 0.098% of 340,000 active; HEK cells, CFP/YFP FRET ICDI-IQ, plate reader, 10 min; percent FRET-ratio fall versus neutral wells;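 active = mean replicate inhibition of at least 30% and at least 1% of replicates passing that level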
SR-BI DiI inh: inhibitors of mouse SR-BI mediated HDL lipid uptake; 0.96% of 320,000 active; AID 488896; ldlA[mSR-BI] CHO cells, DiI-HDL uptake fluorescence, 3 h; inhibition, % at 12.5 µM;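 active = mean replicate inhibition of at least 70% and a set share of replicates each scoring 70 or more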
Of the large screens only hits and unclear results are named; the others gave an inactive call. In the library only some 1.7% were active in any assay of this set; here they are far more common.

C[C@H](CO)N1C[C@H](C)[C@@H](CN(C)S(=O)(=O)c2ccccc2)Oc2c(NC(=O)NC3CCCCC3)cccc2C1=O	none
CN(CC(=O)O/N=C(\N)c1ccc([N+](=O)[O-])cc1)S(=O)(=O)c1ccc2ccccc2c1	Vif imaging 58.9
CC(/C=C/c1ccccc1)=N\NC(=S)NC(C)C	none
Cn1c(=O)c([N+](=O)[O-])c(NCCc2ccccc2)c2ccccc21	none
COC(=O)C1=C(C)N(Cc2ccc(C(F)(F)F)cc2)C(=NCc2ccccc2C(F)(F)F)NC1c1ccccc1C(F)(F)F (stereo not given)	none (no result: V-ATPase pH, SR-BI DiI-HDL act, NTR1 ag, Vif imaging, SR-BI DiI inh)
O=C(C1CCN(c2ncnc3c2nc2n3CCCCC2)CC1)N1CCN(c2ccccc2F)CC1	none
CS(=O)(=O)c1ccc2nc(NC(=O)CCNC(=O)c3ccccc3Cl)sc2c1	none
COC(=O)Cc1nnn2c1CC(OC)c1ccccc1-2 (stereo not given)	none (no result: V-ATPase pH, SR-BI DiI-HDL act, NTR1 ag, Vif imaging, SR-BI DiI inh)
COc1cc(OC)cc(-c2sc3ccc(OC)cc3c2C#CCO)c1	SR-BI DiI inh 79
CON(C)C(=O)/C=C/CCCCNC(=O)OC(C)(C)C	SR-BI DiI-HDL act 63
COc1ccc(NC(=O)CCn2c(=S)[nH]c3ccccc3c2=O)cc1Cl	Vif imaging 56.7 (no result: V-ATPase pH, SR-BI DiI-HDL act, NTR1 ag, SR-BI DiI inh)
Cc1ccc(-c2ccc(CCC(=O)O)n2-c2ccc(O)cc2)cc1	none (no result: Vif imaging)
CCN(CC)C(=O)C1CCCN(c2ccccc2[N+](=O)[O-])C1 (stereo not given)	SR-BI DiI inh 79.2
COc1ccc(C(=O)N/N=C/c2c[nH]c3ccccc23)cc1	none
COc1ccc(OC)c(Nc2nc(-c3ccncc3)nc3ccccc23)c1	none
CCC(=O)Nc1ccc(-c2ccc(NC(=O)CC)c(OC)c2)cc1OC	SR-BI DiI inh 82.9
Cc1ccc2c(c1)c1c(n2CC(O)CNC(CO)(CO)CO)CCCC1 (stereo not given)	none
CN(CC(=O)Nc1cccc(C(F)(F)F)c1)C1=NS(=O)(=O)c2ccccc21	V-ATPase pH 13
Cc1cc(S(=O)(=O)N2CCOCC2)ccc1OCC(=O)N1CCCCC1	none (no result: SR-BI DiI-HDL act, SR-BI DiI inh)
CC(C)Cn1nc(NC(=O)c2cccs2)c2cc3ccccc3nc21	none
S=C1Cc2ccccc2N1	SR-BI DiI inh 96.6 (no result: NTR1 ag)
COc1cc(C(=O)OCC(C)=O)cc(NC(=O)c2ccco2)c1OC	CaV13 ICDI inh 178.6
COc1ccccc1/C=N/NC(=O)c1ccc(-c2ccccc2)cc1	SR-BI DiI inh 79
O=C(NCC1CC1)c1onc(CSc2ccncc2)c1C(=O)NCC1CC1	none
O=C(COc1cccc(NC(=O)c2ccccc2)c1)c1ccc(F)cc1	none (no result: Vif imaging)
O=C(c1ccccc1)C1OC1C(=O)c1ccccc1 (stereo not given)	Vif imaging 73 (no result: NTR1 ag)
CCOc1ccccc1/C=N/NC(=O)c1cccc(S(=O)(=O)N2CCOCC2)c1	SR-BI DiI inh 82.1
CN(c1cccc(NC(=O)CN(c2ccc(C34CC5CC(CC(C5)C3)C4)cc2)S(C)(=O)=O)c1)S(C)(=O)=O	SR-BI DiI-HDL act 76.4 (no result: CaV13 ICDI inh)
CC(c1ccccc1)N(C)C(=O)CSc1nnc(C2CC2)n1C1CC1 (stereo not given)	none
Cc1cc(C)cc(C(=O)NC(=S)Nc2ccc(-c3cc4ccccc4oc3=O)cc2)c1	none
CC(=O)Nc1ccc(OCC(=O)NC(C)c2ccc(F)cc2)cc1 (stereo not given)	none
Cn1nc(C(=O)NC2CCC(O)CC2)c2ccccc2c1=O (stereo not given)	none (no result: Vif imaging)
COc1ccc(NC(=O)C2CCN(C(=O)C3CC(=O)N(c4ccc(C)cc4)C3)CC2)cc1 (stereo not given)	none
C[C@H](O)[C@@H]1CN2CCc3ccc(-c4ccc5c(c4)OCO5)cc3[C@@H]2C[C@@H]1N(C)C(=O)c1cccc(Cl)c1	none (no result: V-ATPase pH, SR-BI DiI-HDL act, NTR1 ag, Vif imaging, SR-BI DiI inh)
Cc1ccccc1C(=O)N1CCN(c2ccc(NC(=O)c3ccccc3[N+](=O)[O-])cc2)CC1	SR-BI DiI inh 78.0
COc1ccc(/C=C2\CCC/C(=C\c3ccc(OC)c(OC)c3OC)C2=O)c(OC)c1OC	SR-BI DiI inh 73.7
Nc1ccc(C(=O)Nc2ccc(OC(F)(F)C(F)F)c(NC(=O)c3ccc(N)cc3)c2)cc1	SR-BI DiI inh 76.9
O=C1c2ccccc2C(=O)c2c(Nc3ccc(CCO)cc3)ccc(O)c21	SR-BI DiI inh 93.3
Cc1ccc(-n2nc3c(N4CCC(C(=O)NCCc5ccccc5C)CC4)nnc(C)c3c2C)cc1	Vif imaging 54 (no result: CaV13 ICDI inh)
CCOc1ccc(S(=O)(=O)N(C)c2ccc(OCC(=O)Nc3nc(-c4cc(OC)ccc4OC)cs3)cc2)cc1	SR-BI DiI inh 82.0
CN1CCCCCC1C(=O)N1CCC(N2CCC(C(=O)N3CCOCC3)CC2)CC1 (stereo not given)	none (no result: SR-BI DiI-HDL act, SR-BI DiI inh)
O=C(Nc1ccc(Cl)c(Cl)c1)c1ccc(Cl)c(Cl)c1	none
COc1cccc(NC(=O)c2cc(-c3cccnc3)nc3c(Cl)cccc23)c1	SR-BI DiI inh 82.3
Cc1ccc2nc(-c3ccccc3)cc(C(=O)Nc3cccnc3)c2c1	none
CC(/C=C/c1ccc(N(C)C)cc1)=N/N=C1/NC(=O)CC(C(=O)Nc2ccc(Cl)cc2)S1 (stereo not given)	none
Cc1nnc(NC(=O)Oc2ccccc2)s1	none (no result: CaV13 ICDI inh)
COc1ccc2nc3c(cc2c1)c(NC(=O)c1cccs1)nn3CC(C)C	CaV13 ICDI inh 56.0
Nc1sc(-c2ccccc2)cc1C(=O)NCCN1CCOCC1	none (no result: V-ATPase pH, SR-BI DiI-HDL act, NTR1 ag, Vif imaging, SR-BI DiI inh)
Cc1ccc(S(=O)(=O)/C(=C/Cl)NC(=O)c2ccccc2)cc1	none
CC1(C)Cc2c(cnn2-c2ccccc2)C(=O)/C1=N\NC(=O)c1ccccc1N	SR-BI DiI inh 75 (no result: CaV13 ICDI inh)
CC(C)=CCc1c(O)cc(O)c2c1OC(c1ccc(O)cc1)CC2=O (stereo not given)	none (no result: CaV13 ICDI inh)
O=C(N/N=C/c1cc(Br)ccc1O)c1ccccc1Cl	SR-BI DiI inh 84
Fc1ccc(-c2cc3nc4c(c(N5CCOCC5)n3n2)CCCC4)cc1	SR-BI DiI inh 76
CCOC(=O)c1c(-c2ccc(OC)cc2)csc1NC(=O)COc1ccc2c(C)cc(=O)oc2c1	SR-BI DiI inh 73.5
COC(=O)c1cccc(NC(=O)/C=C/c2ccc([N+](=O)[O-])cc2)c1	none (no result: Vif imaging)
CC1=NN(C(=O)c2ccccc2)C(O)(c2ccc(Br)cc2)C1 (stereo not given)	SR-BI DiI inh 94
COc1ccccc1OCc1ccc(C(=O)N(C)c2ccccc2)o1	CaV13 ICDI inh 39
CCC1(CC)N=C(c2ccccc2)C(=S)N1	none (no result: SR-BI DiI-HDL act, SR-BI DiI inh)
COc1ccc(Nc2ncnc3sc(-c4ccccc4)cc23)cc1OC	SR-BI DiI inh 93
O=C1C=C(c2cnc3ccccc3c2)C[C@@H](c2ccc3c(c2)OCO3)C1	none
CCOC(=O)/C(C#N)=C/c1cc(C)n(-c2ccc(C)cc2)c1C	Vif imaging 71.3
